ChEMBL document CHEMBL1130407, “Structure-based design of new constrained cyclic agonists of the cholecystokinin CCK-B receptor” (J Med Chem, 1997)
Non-standard residues stand in square brackets, D forms with d. Residues, ends and D or L forms follow the SMILES beside them. *: point of attachment. NMeNle = CCCC[C@H](NC)C(=O)O; Boc = CC(C)(C)OC(=O)*

Experiments:
[1] = target: T1, Cholecystokinin receptor type A (Cavia porcellus, UniProt Q63931); assay: Inhibition of [3H]pCCK-8 binding to Cholecystokinin type A receptor of Guinea pig pancreatic membranes
T1 sequence (Q63931 whole entry): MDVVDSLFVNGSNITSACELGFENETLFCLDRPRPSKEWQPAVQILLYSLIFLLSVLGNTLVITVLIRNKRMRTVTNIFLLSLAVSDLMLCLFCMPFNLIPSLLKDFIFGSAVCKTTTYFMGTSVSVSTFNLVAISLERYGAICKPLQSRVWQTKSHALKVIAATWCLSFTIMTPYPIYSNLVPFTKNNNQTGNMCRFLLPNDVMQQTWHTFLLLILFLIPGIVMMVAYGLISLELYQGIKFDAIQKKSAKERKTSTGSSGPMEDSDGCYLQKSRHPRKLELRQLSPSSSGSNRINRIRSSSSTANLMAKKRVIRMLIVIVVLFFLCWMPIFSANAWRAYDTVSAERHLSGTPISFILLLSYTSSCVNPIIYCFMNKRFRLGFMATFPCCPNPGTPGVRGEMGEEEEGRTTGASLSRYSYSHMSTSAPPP
How it was run: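 Guinea pig pancreatic membranes (0.2 mg protein/tube) incubated with 0.1 nM [3H]pCCK8 and varying competitor for 120 min at 25 °C. Buffer: 10 mM Pipes-HCl pH 6.5, 30 mM MgCl2, 0.2 mg/mL bacitracin, 0.2 mg/mL soybean trypsin inhibitor. Filtration read-out; Ki by Cheng–Prusoff; three experiments in triplicate, mean ± SEM.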

[2] = target: T2, Gastrin/cholecystokinin type B receptor (Rattus norvegicus) (UniProt P30553); assay: Compound was tested for its ability to stimulate the CCK-B/gastrin receptor by measuring gastric acid output in the anesthetized perfused rat stomach; assay type: functional, tissue-based
T2 sequence (whole entry): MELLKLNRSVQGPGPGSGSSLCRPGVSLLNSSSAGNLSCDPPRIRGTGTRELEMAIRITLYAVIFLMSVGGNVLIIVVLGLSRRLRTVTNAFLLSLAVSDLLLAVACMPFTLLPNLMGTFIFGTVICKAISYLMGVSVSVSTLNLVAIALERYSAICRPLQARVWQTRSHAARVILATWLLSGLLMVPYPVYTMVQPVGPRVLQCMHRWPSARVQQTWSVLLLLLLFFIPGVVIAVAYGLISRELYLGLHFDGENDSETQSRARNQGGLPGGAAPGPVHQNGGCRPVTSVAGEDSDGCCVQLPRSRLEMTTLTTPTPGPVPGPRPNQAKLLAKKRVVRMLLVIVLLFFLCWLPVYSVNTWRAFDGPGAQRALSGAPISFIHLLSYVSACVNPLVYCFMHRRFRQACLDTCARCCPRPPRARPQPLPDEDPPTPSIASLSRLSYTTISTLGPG
How it was run: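 Male Sprague–Dawley rats (300 ± 25 g), fasted 18 h with water available, anesthetized with intramuscular urethane (0.6–0.7 mL of 25% solution per 100 g). Compounds in saline given iv by continuous infusion. Gastric secretion collected every 15 min and H+ titrated with 0.01 N NaOH to pH 7. Output expressed as % of baseline; ED50 estimated from dose-response curves.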

[3] = target: T3, Gastrin/cholecystokinin type B receptor (Rattus norvegicus, UniProt P30553); assay: Affinity to inhibit [3H]pCCK-8 specific binding on rat brain Cholecystokinin type B receptor expressed in CHO cells; assay type: cell-based
T3 sequence (P30553 whole entry): T2 sequence (whole entry)

[4] = target: T3, Gastrin/cholecystokinin type B receptor; assay: Effective concentration for the stimulation of Inositol Phosphate accumulation in CHO cells expressing wild-type Cholecystokinin type B receptor; assay type: functional, cell-based

Compound	Ki [1] [nM]	Ki ([3]; cho) [nM]	other results
C[C@]1(Cc2c[nH]c3ccccc23)NC(=O)CCCCCCC[C@H](C(=O)N[C@@H](CC(=O)O)C(=O)N[C@@H](Cc2ccccc2)C(N)=O)NC1=O	2210	–	ED50 [2]: 7.6 nM/h/kg
C[C@]1(Cc2c[nH]c3ccccc23)NC(=O)CCCCCC[C@@H](C(=O)N[C@@H](CC(=O)O)C(=O)N[C@@H](Cc2ccccc2)C(N)=O)NC1=O	2880	142	–
CSCC[C@H](NC(=O)[C@@H](N)Cc1c[nH]c2ccccc12)C(=O)N[C@@H](CC(=O)O)C(=O)N[C@@H](Cc1ccccc1)C(N)=O [TETRAGASTRIN]	36100	–	–
C[C@]1(Cc2c[nH]c3ccccc23)NC(=O)CCCCSSCC[C@H](C(=O)N[C@@H](CC(=O)O)C(=O)N[C@@H](Cc2ccccc2)C(N)=O)NC1=O	–	–	ED50 [2]: 52 nM/h/kg
C[C@]1(Cc2c[nH]c3ccccc23)NC(=O)CCCCCCC[C@@H](C(=O)N[C@@H](CC(=O)O)C(=O)N[C@@H](Cc2ccccc2)C(N)=O)NC1=O	> 10000	–	–
C[C@]1(Cc2c[nH]c3ccccc23)NC(=O)CCCCSSCC[C@@H](C(=O)N[C@@H](CC(=O)O)C(=O)N[C@@H](Cc2ccccc2)C(N)=O)NC1=O	271	80	EC50 ([4]; cho): 7 nM
C[C@]1(Cc2c[nH]c3ccccc23)NC(=O)CC(=O)NCCCC[C@@H](C(=O)N[C@@H](CC(=O)O)C(=O)N[C@@H](Cc2ccccc2)C(N)=O)NC1=O	2290	–	–
C[C@]1(Cc2c[nH]c3ccccc23)NC(=O)CCCCCCCC[C@@H](C(=O)N[C@@H](CC(=O)O)C(=O)N[C@@H](Cc2ccccc2)C(N)=O)NC1=O	2470	23	EC50 ([4]; cho): 4 nM
CCCC[C@@H](C(=O)N[C@@H](CC(=O)O)C(=O)N[C@@H](Cc1ccccc1)C(N)=O)N(C)C(=O)[C@H](Cc1c[nH]c2ccccc12)NC(=O)OC(C)(C)C (Boc-W[NMeNle]DF-NH2)	> 5000	–	Ki [3]: 8.7 nM; EC50 [4]: 1.5 nM
